Test system: MS2 coat protein
Experiment: apparent Kd, MS2 coat protein; higher = weaker binding; RNA-MaP array; FMN 200 µM where present
Procedure, shortened: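 Two titrations, one without ligand and one with constant ligand, were run with SNAP-549-labelled MS2 coat protein from 0.7 or 1.5 nM, doubling to 3 µM. The targets were designs transcribed by stalled E. coli RNA polymerase on Illumina sequencing-chip clusters, in 100 mM Tris-HCl pH 7.5, 80 mM KCl, 4 mM MgCl2, BSA, DTT, yeast tRNA and Tween-20. The apparent Kd is the median of filtered per-cluster binding-curve fits, with green signal normalised to red-channel RNA signal and control-cluster median Fmax.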

[1] = designed as: OFF switch for flavin mononucleotide, no ligand
[2] = ligand present: flavin mononucleotide, designed as: OFF switch for flavin mononucleotide
[3] = designed as: ON switch for flavin mononucleotide, no ligand
[4] = ligand present: flavin mononucleotide, designed as: ON switch for flavin mononucleotide

Sequence	apparent Kd [1] [nM]	apparent Kd [2] [nM]	apparent Kd [3] [nM]	apparent Kd [4] [nM]
UGUCUGAUCUAAUAACAUGAGGAUCACCCAUGUGUUCACAACUAGGAUAUCGAUUAUUAAAACGUCGAGAAGGAGUAUACAUUA	34.5	43.6		
AUGCGGUCAGGAUAUGCAUGGCGGGACUUGCGUCGUGGCGUGGAGAAGGGACAUGAGGAUCACCCAUGUGGAGG	108	87		
AGCUGUGGCCGAGGAUAUCUGACUUCAAUAACCGAAAUAUAAUCGGACAUGAGGAUCACCCAUGUAGAGAAGGCGGUCUCAGCA	17.1	24.9		
UUGGCGACGUAGAAGGGUGACAUGAGGAUCACCCAUGUGCCGAUAUUUCUCGAGAUAUGUCGGCCACAGGAUAUACGUGCCAUC			59.3	31.9
UCACGGAGCCUAGGAUAUACAUGAGGAUCACCCAUGUAUUGACGUUAGUGCUGGACUGAUUUGCUGUAGAAGGAGGUCACUGAG	16.6	18.3		
GUGACGAAUGUAGGAUAUGCUGAGGAAUACUCAGCAGAAGGACAUGAGGAUCACCCAUGUCAUCCUUAUAAUAAAUAUCGUCAC	13.4	17.7		
GCGGAACAUGAGGAUCACCCAUGUAUCCGAAAUAUGGACUCACAGGAUAUCCCGAGUUGCCAGUCGGAGAAGGGUGACUCCAGC			12.3	8.09
AUCUUUAACAUAGGAUAUAGUAUGAAGGUUUAUUUAGAAGGAUGUCACAUGAGGAUCACCCAUGUAAUAGGAUUACCCAUGUAU	29.8	21.9		
GGAUGACAUAGUCAUCCUUAACGAACAUGAGGAUCACCCAUGUAGGAUAUGCUACUCAAAGAGUAGCAGAAGGGCGUGUGUCUU	42.6	49		
GGCGGUGACAUAGGAUAUCUUCUAAUGCACAUGAGGAUCACCCAUGUCGCUACGCACGGGUUUGAAGAGAAGGGUGUUCGUGCC			346	286
GUAGCAACAUGAGGAUCACCCAUGUAGGAUAUCGCUAUUGUAAUCAUGAAACAUGAUUACAAUAGCGAGAAGGACAUAUGCUAG	14.9	12.8		
CUGGUGUGAGGAUAUCAGGACACGCCCGAGGGCGUGUCAAAUGAGAAGGCACAUGAGGAUCACCCAUGUGGGAC	42.3	99.6		
GUAGCAUUGAGAGGAUAUCCAUACCGGAAACGGACAUGAGGAUCACCCAUGUGGCGAAAGCCGUGGGAGAAGGCUCUAUGCUAC			8.39	4.32
GGUGCGUAUGUGAGGAUAUGCUGGUCCUUGGAUCCGCAGAAGGCACAUGAGGAUCACCCAUGUGGUGUCGUACC	299	27.6		
AAAAAACAUGAGGAUCACCCAUGUAAAAAAAACACAGGAUAUCCCUUUUUUAAAAAAAAAGGAGAAGGGUGAAAAA			41.6	32.9
AGGGCGGGAGGAUAUCCAAUAUAUGACAUGAGGAUCACCCAUGUUUCCACUCGUACCUCCGGAGAAGGCCCGCCCA	24.4	22.3		
UUUGCAACAUGAGGAUCACCCAUGUAGGAUAUCGCUAUUGUAAUCAUGAAACAUGAUUACAAUAGCGAGAAGGACAUAUGUCCC	7.56	8.59		
UGGAGGUCAGGAUAUGCAUGGCGGGACUUGCGUCGUGGCGUGCAGAAGGGACAUGAGGAUCACCCAUGUGGAGU	112	77.4		
UUGCCUCAGAACAUGAGGAUCACCCAUGUGCUGCGGGCAACGUAGGAUAUGAUGGUGUGACACCAUCAGAAGGAUGAUGGUACC			5.97	5.81
CACCGUUAGAGAGGAUAUCGUACAUGAGGAUCACCCAUGUAAUAAAUGAGAAUUUCGGAUGUCUGCGAGAAGGCUCGAAUCGGC	34.6	27.9		
AAAAGGCUAGGAUAUACCAGUGGGUGUAAGAACUCAAAGUUACAUGAGGAUCACCCAUGUAGAAGGAGUAAAAU	17.1	40		
CUCUUGUAAGGAUAUGACUACAUAAAAAAAAAAAAAUGUAGUCAGAAGGUACAUGAGGAUCACCCAUGUACUAA	20.9	22.1		
CUAAAUCAUGUAGGAUAUGCAUGGCGAAGCUACGCAGAAGGACAUGAGGAUCACCCAUGUCACUCCGUCUGCGUACAGACGGAG	19.7	92.3		
AAAAGUCCUGAGGAUAUCGAAACUCCAUUAGGACGAGAAGGCGGGACAUGAGGAUCACCCAUGUGGGCGAGCUC	232	475		
GAAGCACAUGAGGAUCACCCAUGUAAGGAUAUACGUCUGGUCCGGCCGGACCAGUACCGUAGAAGGUACGUAAA	19.1	23		
CAGUACUGAGGAUAUACAUGAGGAUCACCCAUGUGUUCCAGCUAGGUAACUAGCAAAAGUAGAAGGCAGUACUG	23.6	321		
CUUUUGUGAGGAUAUCAGUAGUAAAAAAAUAAAAUUACUACUGAGAAGGCACAUGAGGAUCACCCAUGUUCCUU	26.8	31.6		
GCUGACGAUGUAGGAUAUCUCGACGAUAAGUCGAGAGAAGGACAUGAGGAUCACCCAUGUAACUCUACGUCAGCGAGGAAACUC	16.8	18		

Sequence	apparent Kd [1] [nM]	apparent Kd [2] [nM]	apparent Kd [3] [nM]	apparent Kd [4] [nM]
ACACGGAAGUCAGGAUAUGUAUCAGCACGAUUGUUACAUGAGGAUCACCCAUGUUUCACGGGCCAACAGAAGGGACAGGGUGGC			23.6	7.82
AUAUUGUGAGGAUAUGAACUUAGUAUCGAAAGAUACUAAGAUCAGAAGGCACAUGAGGAUCACCCAUGUUUCUC	77.5	402		
GUAUGAGCGAUAGGAUAUACUGAGAUUGAAUGGGUAGAAGGAUCACUUGUGUGGAAGACAUGAGGAUCACCCAUGUUACGGGCC			20.7	62.6
AAAAAAAAGGGUGAGGAUAUAGAAAAAAAAACAUGAGGAUCACCCAUGUGAAAAAAAAAAAAAAGCUAGAAGGCACAAAAAAAAAA			243	162
GAAUAAUUGAUCCAAUUUAACUACAUGAGGAUCACCCAUGUGCAGGAUAUCGUAAUAUUUAAUUACGAGAAGGGCAAGAACGGU	366	516		
AGUGUGUGGCAGGAUAUUCUGGUCGUGAGUCGGGAAGAAGGGUCUACAUGAGGAUCACCCAUGUGAGCGGUUGA	99.4	258		
AAAACAUGAGGAUCACCCAUGUAAAGAUCGGUUGAUGAAAGUGAGGAUAUACAAAAUUUUAUGGAGUAGAAGGCACUGGGUACA			44.6	40.9
AGUAAGUUUGAGAAGGUGAAGUGGAAACAUGAGGAUCACCCAUGUAUUAGGAAGCCUGGUUUUGUCAAGGAUAUCGGGUUUACA			17.9	16.5
CUUAGACAUGAGGAUCACCCAUGUGAGGAUAUGAUGCAGCAGUGGUCUACGCUGUGCAUCAGAAGGCACAUAUG	120	155		
UAUUUAAUCUCAGGAUAUAACAUUACAUACAAAUUAGAAGGGAGAACAUGAGGAUCACCCAUGUACAUGAGGAUCACCCAUGUU			692	576
UUUGUUGUUGUGAGGAUAUCGUUGUUAUUUUGAAACGAGAAGGCACAUGAGGAUCACCCAUGUUUGUUGAUGGU	43.9	122		
GGGCUGUCAGGAUAUCGCGCGCGCGCGGAAAUGUGUGUGUGUGAGAAGGGACAUGAGGAUCACCCAUGUGGCCC	35.6	36.8		
UGAUCUAGCGGAGGAUAUACAUGAGGAUCACCCAUGUAGAUAUCAUGACCGUAGUCGUGUAUCGUGUAGAAGGCCGCUAGAUCU	12.7	24		
GUAGCAUACCGAGGAUAUCUAUACCGGAAACGGACAUGAGGAUCACCCAUGUGGCGAAAGCCUUGGGAGAAGGCGGAAUGCUAC			20.8	11.6
CACAGGGAUUCAGGAUAUAUUAGCCGAGGCCGCGUAGAAGGGAAAUCCUGACAUGAGGAUCACCCAUGUCGACCCGCCUUCCAU			48.6	48.5
CAAGCGGGAGGAUAUACAGGGUUGUCCGAAAAUCGCCAGCCACAUGAGGAUCACCCAUGUAGAAGGCCUAUAGA	53	23.9		
AGCUACGUUUCGUAGCAGCUAGGUGAGGAUAUUCAAUUUUUCACAUGAGGAUCACCCAUGUAAAAGAAGAAGGCGCCUAGAAAG			4.28	4.25
AUGUUGAGCAGUGUAUUAAUAAAACAUGAGGAUCACCCAUGUAGAAGGCACGAGCUGAUCGCUCGUGAGGAUAUACAUCACUGC	5.15	5.9		
AACCGACAUGAGGAUCACCCAUGUAAGGAUAUCCACGGACAACGCCAUAGUUGCCGGCGGAGAAGGUGCGUGGU	26	46		
UUACAUACAAAGGUACAUGAGGAUCACCCAUGUUUAUUGGGAAGAAGGGUAACAGUAUUACAUAUAUAGGAUAUUUCACAAAUG			90.6	69.8
UUGGUUGUCGUAGGAUAUGUAGGAUAUUCCUACAUGAGGAUCACCCAUGUUCGCAUGGAAGAAGGACAGAAGGACGAUGACCAU			1290	23.7
CACUUCCCGUCAGGAUAUCGCCGUAGGUCCUCGGGUCUCGCCGUCAUACAUGAGGAUCACCCAUGUGAGAAGGGACGGGUUUCA	16.4	107		
UAGCUUGACGCAGGAUAUCCAGGGCUGAGAUGAGGAGAAGGGCGCCAAACAUGAGGAUCACCCAUGUAUUAUGCAGGGUCCUCA	336	315		
UUUUUACGAGGAUAUCGUUUUUUUCACAUGAGGAUCACCCAUGUUGUUUAUGUUUCGUUGCGAGAAGGCGUUUGUU	27.3	21.3		
CUGUGUGACCGAGGAUAUAGACAUGAGGAUCACCCAUGUACGCCCAUCCAUGAAAGGUCCGUCGUCUAGAAGGCGGAGGCAAUG	11.2	23.4		
UGUUGUAUUACAGGAUAUCUAUUGUUUUUAUAUAGAGAAGGGUAUUCACAUGAGGAUCACCCAUGUAUAUACGAGGAAGUUGUG			41.1	45.8
AGAUCGAUUGUGAGGAUAUUGACCGGACGACCCAUCGAGAAGGCACAUGAGGAUCACCCAUGUGAGUCGGUUUA	14.9	18.2		

Reference: the EternaBench riboswitch data
